Assay [1] concerns the target T1, Retinoic acid receptor beta (Homo sapiens) (UniProt P10826).
T1 sequence (whole entry): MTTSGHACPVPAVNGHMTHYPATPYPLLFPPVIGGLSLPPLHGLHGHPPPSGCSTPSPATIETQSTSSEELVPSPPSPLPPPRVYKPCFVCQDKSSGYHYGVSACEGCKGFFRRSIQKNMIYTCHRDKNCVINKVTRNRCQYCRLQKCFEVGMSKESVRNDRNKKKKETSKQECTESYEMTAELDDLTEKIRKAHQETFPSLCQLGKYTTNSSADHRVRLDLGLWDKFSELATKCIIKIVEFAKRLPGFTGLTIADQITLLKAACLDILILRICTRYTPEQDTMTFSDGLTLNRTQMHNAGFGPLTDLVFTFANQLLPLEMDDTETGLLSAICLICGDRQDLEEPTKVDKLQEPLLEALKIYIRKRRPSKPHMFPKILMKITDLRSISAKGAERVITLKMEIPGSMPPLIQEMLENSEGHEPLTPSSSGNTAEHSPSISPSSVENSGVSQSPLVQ
Nature of the assay: Agonist activity at recombinant human RAR-beta expressed in mammalian cells by luciferase reporter gene based transactivation assay relative to control. It is filed as cell-based. The procedure, abridged:
(§1)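 Transactivation in proprietary reporter cells expressing recombinant human RAR subtype with RARE-linked beetle luciferase. Compounds in DMSO (final 0.4%), 8-point dose response in triplicate; cells added, incubated overnight at 37 °C, 5% CO2, then luciferase reagent 30 min r.t., luminescence read.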
For orientation: In a reporter assay the amount or activity of a reporter protein is the signal.

Assay [2] deals with T2, Retinoic acid receptor gamma (Homo sapiens) (UniProt P13631).
T2 sequence (whole entry): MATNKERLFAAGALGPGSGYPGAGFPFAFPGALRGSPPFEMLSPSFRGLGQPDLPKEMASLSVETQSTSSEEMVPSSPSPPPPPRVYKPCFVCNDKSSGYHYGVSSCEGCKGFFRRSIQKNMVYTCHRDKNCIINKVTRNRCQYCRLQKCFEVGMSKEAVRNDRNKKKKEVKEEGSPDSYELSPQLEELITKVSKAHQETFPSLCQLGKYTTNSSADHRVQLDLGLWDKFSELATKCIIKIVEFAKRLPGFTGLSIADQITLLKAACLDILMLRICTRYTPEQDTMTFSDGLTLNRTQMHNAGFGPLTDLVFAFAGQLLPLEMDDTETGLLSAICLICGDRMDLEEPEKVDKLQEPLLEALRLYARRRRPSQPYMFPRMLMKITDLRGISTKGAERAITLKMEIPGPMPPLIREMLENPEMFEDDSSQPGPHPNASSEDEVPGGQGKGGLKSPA
In words: Agonist activity at recombinant human RAR-gamma expressed in mammalian cells by luciferase reporter gene based transactivation assay relative to control. The format is cell-based. In a few lines:
as §1

Assay [3] addresses T3, Retinoic acid receptor alpha (Homo sapiens, UniProt P10276).
T3 sequence (P10276 whole entry): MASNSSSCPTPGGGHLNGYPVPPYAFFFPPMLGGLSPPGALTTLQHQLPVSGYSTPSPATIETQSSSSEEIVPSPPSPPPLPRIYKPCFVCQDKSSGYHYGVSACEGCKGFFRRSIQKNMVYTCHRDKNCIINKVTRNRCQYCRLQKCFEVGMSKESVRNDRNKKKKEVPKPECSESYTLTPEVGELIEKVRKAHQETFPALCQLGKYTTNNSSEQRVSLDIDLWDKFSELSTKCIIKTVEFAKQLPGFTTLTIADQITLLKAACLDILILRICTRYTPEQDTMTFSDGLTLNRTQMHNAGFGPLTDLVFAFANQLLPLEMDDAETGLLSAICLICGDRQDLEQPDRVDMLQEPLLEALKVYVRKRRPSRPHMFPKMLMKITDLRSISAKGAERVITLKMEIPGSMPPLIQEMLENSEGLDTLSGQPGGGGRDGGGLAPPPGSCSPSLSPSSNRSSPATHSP
In words: Antagonist activity at recombinant human RAR-alpha expressed in mammalian cells in presence of 9-cis-RA by luciferase reporter gene based transactivation assay. The format is cell-based. In a few lines: (§2)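 Compounds 8-point dose response in triplicate, DMSO final 0.4%; overnight at 37 °C, 5% CO2; luminescence after 30 min detection reagent. IC50 by four-parameter logistic fit; agonist-free wells set background.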

The target of assay [4] is T4, Retinoic acid receptor alpha (Homo sapiens) (UniProt P10276).
T4 sequence (whole entry): T3 sequence (P10276 whole entry)
In words: Agonist activity at recombinant human RAR-alpha expressed in mammalian cells by luciferase reporter gene based transactivation assay relative to control. It is filed as cell-based. In a few lines:
as §1

The target of assay [5] is T5, Retinoic acid receptor gamma (Homo sapiens, UniProt P13631).
T5 sequence (P13631 whole entry): T2 sequence (whole entry)
In words: Antagonist activity at recombinant human RAR-gamma expressed in mammalian cells in presence of ATRA by luciferase reporter gene based transactivation assay. The format is cell-based. The procedure, abridged: as §2

The target of assay [6] is T6, Retinoic acid receptor beta (Homo sapiens, UniProt P10826).
T6 sequence (P10826 whole entry): T1 sequence (whole entry)
In words: Antagonist activity at recombinant human RAR-beta expressed in mammalian cells in presence of ATRA by luciferase reporter gene based transactivation assay. The format is cell-based.

Assay [7] deals with T6, Retinoic acid receptor beta. Nature of the assay: Agonist activity at recombinant human RAR-beta expressed in mammalian cells by luciferase reporter gene based transactivation assay. The format is cell-based. The procedure, abridged: (§3)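 Human RAR-subtype luciferase reporter cells (RARE-driven). Compounds in DMSO (final 0.4%) tested as 8-point dose response in triplicate. Incubated overnight at 37 °C in 5% CO2, then detection reagent 30 min at r.t. and luminescence measured. EC50 by four-parameter logistic fit, mean ± SEM from geometric mean of log EC50 across independent experiments.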

The target of assay [8] is T5, Retinoic acid receptor gamma. In words: Agonist activity at recombinant human RAR-gamma expressed in mammalian cells by luciferase reporter gene based transactivation assay. The format is cell-based. The procedure, abridged:
as §3

In assay [9] the target is T3, Retinoic acid receptor alpha.

The term Emax denotes the size of the effect at its maximum, as opposed to the concentration needed. Usually IC50 stands for the point on the concentration scale where inhibition reaches its midpoint. Take `CC1(C)CC=C(c2ccc(CN3CCOCC3)cc2)c2cc(C(=O)Nc3ccc(C(=O)O)cc3)ccc21`: the maximal effect (Emax) in [1], in assay [2] and in assay [4] was 0% in each case. Moreover, the figures for the IC50 in assay [3], in assay [5] and in assay [6] were 0.52 µM, more than 3.3 µM and 0.173 µM, respectively.

With `Cc1ccc(C2=CCC(C)(C)c3ccc(C(=O)N4CCc5cc(C(=O)O)ccc5C4)cc32)cc1`, the IC50 in assay [3], in assay [5] and in [6] was more than 3.3 µM in each case.

Consider `Cc1ccc(C2=CC(C)(C)Oc3ccc(S(=O)(=O)Nc4ccc(C(=O)O)cc4)cc32)cc1`, for which the concentration for half-maximal inhibition (IC50) in assay [3], in assay [5] and in assay [6] was more than 3.3 µM throughout.

As for `Cc1ccc(C2=CCC(C)(C)c3ccc(C(=O)NCc4ccc(C(=O)O)cc4)cc32)cc1`, the IC50 in [3], in assay [5] and in [6] was more than 3.3 µM throughout.

As to `CC1(C)CC=C(c2ccc(CN3CCOCC3)cc2)c2cc(NC(=O)c3ccc(C(=O)O)cc3)ccc21`, the IC50 was 1.5 µM in assay [3], more than 3.3 µM in [5] and more than 3.3 µM in assay [6].

For `CC1(C)CC=C(c2ccc(N3CCOCC3)cc2)c2cc(C(=O)Nc3ccc(C(=O)O)cc3)ccc21`, the IC50 in [3] was 1.1 µM; in assay [5] it was 1.5 µM; in assay [6] it was more than 3.3 µM.

Take `Cc1ccc(C2=CC(C)(C)Oc3ccc(S(=O)(=O)Nc4cc(F)c(C(=O)O)c(F)c4)cc32)cc1`: the half-maximal inhibitory concentration (IC50) in assay [3], in assay [5] and in assay [6] was more than 3.3 µM in each case.

As for `Cc1ccc(C2=CCC(C)(C)c3ccc(NC(=O)Nc4ccc(C(=O)O)cc4)cc32)cc1`, the values for the half-maximal inhibitory concentration (IC50) in [3], in assay [5] and in [6] were more than 3.3 µM, more than 3.3 µM and 0.84 µM, respectively.

In the case of `CC1(C)CC=C(c2ccccc2)c2cc(NC(=O)Nc3ccc(C(=O)O)cc3)ccc21`, the IC50 in [3], in assay [5] and in assay [6] was more than 3.3 µM throughout.

With `CC1(C)CC=C(c2cnc3ccccc3c2)c2cc(C(=O)Nc3ccc(C(=O)O)cc3)ccc21`, the IC50 was found to be 0.27 µM in assay [3], 2.7 µM in [5] and 0.26 µM in [6].

On to `Cc1ccc(C2=CC(C)(C)Oc3c(Br)cc(S(=O)(=O)Nc4cc(F)c(C(=O)O)c(F)c4)cc32)cc1`, for which the IC50 in assay [3], in assay [5] and in [6] was more than 3.3 µM each time.

Turning to `Cc1ccc(C2=CCC(C)(C)c3ccc(N4CCc5cc(C(=O)O)ccc5C4)cc32)cc1`, the IC50 in assay [3] is more than 3.3 µM; in assay [5] it was more than 3.3 µM; in assay [6] it was 0.35 µM.

A word on the EC50: it is the midpoint of the concentration-response curve. Consider `CC1(C)CC=C(c2cccs2)c2cc(C(=O)Nc3ccc(C(=O)O)cc3)ccc21`, for which the values for the Emax in assay [1] (filed as agonist) and in [4] were 167% and 3%, respectively. For the same compound, the IC50 is 0.44 µM in assay [3], more than 3.3 µM in assay [5] and more than 3.3 µM in [6]. Further, the EC50 in assay [7] came to 0.015 µM.

`CC1(C)CC=C(c2ccccc2)c2cc(C(=O)NCc3ccc(C(=O)O)cc3)ccc21`: the IC50 in assay [3], in [5] and in assay [6] was more than 3.3 µM in each case.

Turning to `CC1(C)CC=C(c2ccc(N3CCOCC3)cc2)c2cc(NC(=O)c3ccc(C(=O)O)c([N+](=O)[O-])c3)ccc21`, the IC50 in assay [3], in assay [5] and in [6] was more than 3.3 µM throughout.

As to `Cc1ccc(C2=CCC(C)(C)c3ccc(-c4ccc5cc(C(=O)O)ccc5n4)cc32)cc1`, the IC50 in assay [3] was more than 3.3 µM; in assay [5], 0.13 µM; in assay [6] it was 0.021 µM.

For `Cc1ccc(C2=CCC(C)(C)c3ccc(C(=O)Nc4cc(F)c(C(=O)O)c(F)c4)cc32)cc1`, the IC50 in assay [3] is 0.43 µM; in [5], more than 3.3 µM; in assay [6], more than 3.3 µM.

As to `Cc1ccc(C2=CC(C)(C)Oc3ccc(NS(=O)(=O)c4ccc(C(=O)O)cc4)cc32)cc1`, the IC50 in assay [3], in assay [5] and in assay [6] was more than 3.3 µM in each case.

Consider `CC1(C)CC=C(c2ccc(N3CCOCC3)cc2)c2cc(NC(=O)Nc3ccc(C(=O)O)cc3)ccc21`, for which the IC50 in [3], in assay [5] and in assay [6] was more than 3.3 µM throughout.

As to `Cc1ccc(C2=CCC(C)(C)c3ccc(C(=O)Nc4ccc(C(=O)O)cc4)cc32)cc1`, the maximum response (Emax) in [1] (filed as agonist) worked out at 46%; in assay [2], 15%; in assay [4], 9%. For the same compound, the IC50 in assay [3] is 0.029 µM; in assay [5], 2.6 µM; in assay [6], more than 3.3 µM. The EC50 in assay [8] is more than 3.3 µM; in assay [7] it was 0.055 µM.

`CC1(C)CC=C(c2ccccc2)c2cc(/C=C/c3ccc(C(=O)O)cc3)ccc21`: in assay [2], the Emax was found to be 26%. The figures for the IC50 in [9], in assay [3] and in [5] were approximately 0.01 µM, 0.0094 µM and 0.0075 µM, respectively. Besides, the EC50 in assay [8] was found to be 0.12 µM.

On to `CC1(C)CC=C(c2ccccc2)c2cc(C(=O)Nc3ccc(C(=O)O)cc3)ccc21`, for which the Emax came to 150% in assay [1] (filed as agonist), 47% in [2] (filed as agonist) and 4% in assay [4]. Also, the IC50 in assay [3] was 0.14 µM; in [5], more than 3.3 µM; in assay [6], more than 3.3 µM. In addition, the EC50 in assay [8] came out at 0.56 µM; in assay [7] it was 0.025 µM.

Regarding `CC1(C)CC=C(c2ccc(N3CCOCC3)cc2)c2cc(NC(=O)c3ccc(C(=O)O)cc3)ccc21`, the IC50 in [3] is more than 3.3 µM; in assay [5] it was more than 3.3 µM; in assay [6] it was 0.73 µM.

On to `Cc1ccc(C2=CC(C)(C)Oc3c(Br)cc(S(=O)(=O)Nc4ccc(C(=O)O)cc4)cc32)cc1`, for which the IC50 in [3], in [5] and in assay [6] was more than 3.3 µM throughout.

Turning to `CC1(C)CC=C(c2ccc(C(=O)N3CCOCC3)cc2)c2cc(NC(=O)c3ccc(C(=O)O)cc3)ccc21`, the IC50 in assay [3], in assay [5] and in assay [6] was more than 3.3 µM throughout.

Values taken from ChEMBL document CHEMBL5634116, “Strategies for developing retinoic acid receptor alpha-selective antagonists as novel agents for male contraception” (Eur J Med Chem, 2023).
